In ChEMBL document CHEMBL2086252, “Syntheses and evaluation of anticonvulsant activity of novel branched alkyl carbamates” (J Med Chem, 2012):
Calls of active or inactive are those of the source. The calls are words filed in the database; no cut-off is given here.

Columns and labels:
Mus musculus [1] = test: Anticonvulsant activity in albino CF1 mouse assessed as protection against subcutaneous metrazol-induced seizures at 100 mg/kg, ip after 4 hrs; type: functional, organism-based; parameters: dose 100 mg/kg
Summary of the method: (§1)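 Mice dosed ip at 30, 100 or 300 mg/kg, then tested 0.5 h and 4 h after administration in the MES or scMet test. Protection was recorded as animals protected over animals tested. Neurotoxicity was recorded as motor impairment or sedation, as animals affected over animals tested.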

Rattus norvegicus [2] = test: Neurotoxicity in pilocarpine-induced status epilepticus Sprague-Dawley albino rat model assessed as minimal motor impairment at 100 mg/kg, ip after 1 hr by rotarod test; type: toxicity, organism-based; parameters: dose 100 mg/kg, route intraperitoneal; conditions: in vivo
Mus musculus [3] = test: Neurotoxicity in albino CF1 mouse assessed as minimal motor impairment at 300 mg/kg, ip after 0.5 hrs by rotarod test; type: toxicity, organism-based; parameters: dose 300 mg/kg, route intraperitoneal; conditions: in vivo; summary of the method: as §1
Mus musculus [4] = test: Anticonvulsant activity in albino CF1 mouse assessed as protection against subcutaneous metrazol-induced seizures at 300 mg/kg, ip after 0.5 hrs; type: functional, organism-based; parameters: dose 300 mg/kg; summary of the method: as §1
Mus musculus [5] = test: Anticonvulsant activity in albino CF1 mouse assessed as protection against subcutaneous metrazol-induced seizures at 100 mg/kg, ip after 0.5 hrs; type: functional, organism-based; parameters: dose 100 mg/kg; summary of the method: as §1
Rattus norvegicus [6] = test: Neurotoxicity in pilocarpine-induced status epilepticus Sprague-Dawley albino rat model assessed as minimal motor impairment at 300 mg/kg, ip after 4 hrs by rotarod test; type: toxicity, organism-based; parameters: dose 300 mg/kg, route intraperitoneal; conditions: in vivo
Summary of the method: (§2)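 Rat pilocarpine status epilepticus model: test carbamate given at 0 or 30 min after the first observed Racine stage 3 motor seizure, which marks SE onset. Neurotoxicity was scored within the same model.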

Rattus norvegicus [7] = test: Neurotoxicity in pilocarpine-induced status epilepticus Sprague-Dawley albino rat model assessed as minimal motor impairment at 300 mg/kg, ip after 0.25 hr by rotarod test; type: toxicity, organism-based; parameters: dose 300 mg/kg, route intraperitoneal; conditions: in vivo; summary of the method: as §2
Mus musculus [8] = test: Anticonvulsant activity in albino CF1 mouse assessed as protection against subcutaneous metrazol-induced seizures at 300 mg/kg, ip after 4 hrs; type: functional, organism-based; parameters: dose 300 mg/kg; summary of the method: as §1
Rattus norvegicus [9] = test: Neurotoxicity in pilocarpine-induced status epilepticus Sprague-Dawley albino rat model assessed as minimal motor impairment at 300 mg/kg, ip after 0.5 hrs by rotarod test; type: toxicity, organism-based; parameters: dose 300 mg/kg, route intraperitoneal; conditions: in vivo; summary of the method: as §2
Mus musculus [10] = test: Neurotoxicity in albino CF1 mouse assessed as minimal motor impairment at 100 mg/kg, ip after 0.5 hrs by rotarod test; type: toxicity, organism-based; parameters: dose 100 mg/kg, route intraperitoneal; conditions: in vivo; summary of the method: as §1
Mus musculus [11] = test: Anticonvulsant activity in albino CF1 mouse assessed as protection against subcutaneous metrazol-induced seizures at 30 mg/kg, ip after 0.5 hrs; type: functional, organism-based; parameters: dose 30 mg/kg; summary of the method: as §1
Rattus norvegicus [12] = test: Anticonvulsant activity in Sprague-Dawley albino rat assessed as protection against pilocarpine-induced status epilepticus at 200 mg/kg, ip; type: functional, organism-based; parameters: dose 200 mg/kg
Summary of the method: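 Pilocarpine status epilepticus model in rats. Number and severity of convulsive seizures were observed behaviourally.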

Rattus norvegicus [13] = test: Neurotoxicity in pilocarpine-induced status epilepticus Sprague-Dawley albino rat model assessed as minimal motor impairment at 100 mg/kg, ip after 0.5 hrs by rotarod test; type: toxicity, organism-based; parameters: dose 100 mg/kg, route intraperitoneal; conditions: in vivo
Rattus norvegicus [14] = test: Neurotoxicity in pilocarpine-induced status epilepticus Sprague-Dawley albino rat model assessed as minimal motor impairment at 100 mg/kg, ip after 2 hrs by rotarod test; type: toxicity, organism-based; parameters: dose 100 mg/kg, route intraperitoneal; conditions: in vivo
Mus musculus [15] = test: Anticonvulsant activity in albino CF1 mouse assessed as protection against maximal electroshock-induced seizures at 30 mg/kg, ip after 0.5 hrs; type: functional, organism-based; parameters: dose 30 mg/kg; summary of the method: as §1
Rattus norvegicus [16] = test: Neurotoxicity in pilocarpine-induced status epilepticus Sprague-Dawley albino rat model assessed as minimal motor impairment at 100 mg/kg, ip after 4 hrs by rotarod test; type: toxicity, organism-based; parameters: dose 100 mg/kg, route intraperitoneal; conditions: in vivo
Mus musculus [17] = test: Neurotoxicity in albino CF1 mouse assessed as minimal motor impairment at 30 mg/kg, ip after 4 hrs by rotarod test; type: toxicity, organism-based; parameters: dose 30 mg/kg, route intraperitoneal; conditions: in vivo; summary of the method: as §1
Mus musculus [18] = test: Neurotoxicity in albino CF1 mouse assessed as minimal motor impairment at 100 mg/kg, ip after 4 hrs by rotarod test; type: toxicity, organism-based; parameters: dose 100 mg/kg, route intraperitoneal; conditions: in vivo; summary of the method: as §1
Rattus norvegicus [19] = test: Neurotoxicity in pilocarpine-induced status epilepticus Sprague-Dawley albino rat model assessed as minimal motor impairment at 100 mg/kg, ip after 0.25 hr by rotarod test; type: toxicity, organism-based; parameters: dose 100 mg/kg, route intraperitoneal; conditions: in vivo
Rattus norvegicus [20] = test: Neurotoxicity in pilocarpine-induced status epilepticus Sprague-Dawley albino rat model assessed as minimal motor impairment at 300 mg/kg, ip after 2 hrs by rotarod test; type: toxicity, organism-based; parameters: dose 300 mg/kg, route intraperitoneal; conditions: in vivo; summary of the method: as §2
Mus musculus [21] = test: Anticonvulsant activity in albino CF1 mouse assessed as protection against subcutaneous metrazol-induced seizures at 30 mg/kg, ip after 4 hrs; type: functional, organism-based; parameters: dose 30 mg/kg; summary of the method: as §1
Mus musculus [22] = test: Neurotoxicity in albino CF1 mouse assessed as minimal motor impairment at 300 mg/kg, ip after 4 hrs by rotarod test; type: toxicity, organism-based; parameters: dose 300 mg/kg, route intraperitoneal; conditions: in vivo; summary of the method: as §1
Mus musculus [23] = test: Neurotoxicity in albino CF1 mouse assessed as minimal motor impairment at 30 mg/kg, ip after 0.5 hrs by rotarod test; type: toxicity, organism-based; parameters: dose 30 mg/kg, route intraperitoneal; conditions: in vivo; summary of the method: as §1
Mus musculus [24] = test: Anticonvulsant activity in albino CF1 mouse assessed as protection against maximal electroshock-induced seizures at 300 mg/kg, ip after 4 hrs; type: functional, organism-based; parameters: dose 300 mg/kg; summary of the method: as §1
Mus musculus [25] = test: Anticonvulsant activity in albino CF1 mouse assessed as protection against maximal electroshock-induced seizures at 300 mg/kg, ip after 0.5 hrs; type: functional, organism-based; parameters: dose 300 mg/kg; summary of the method: as §1
Mus musculus [26] = test: Anticonvulsant activity in albino CF1 mouse assessed as protection against maximal electroshock-induced seizures at 100 mg/kg, ip after 4 hrs; type: functional, organism-based; parameters: dose 100 mg/kg; summary of the method: as §1
Mus musculus [27] = test: Anticonvulsant activity in albino CF1 mouse assessed as protection against maximal electroshock-induced seizures at 30 mg/kg, ip after 4 hrs; type: functional, organism-based; parameters: dose 30 mg/kg; summary of the method: as §1

## CC(C)C(C)COC(N)=O (racemic)
Mus musculus [1]
  Activity: inactive
Rattus norvegicus [2]
  Activity: Non-toxic
Mus musculus [3]
  Activity: Toxic
Mus musculus [4]
  Activity: Active
Mus musculus [5]
  Activity: inactive
Rattus norvegicus [6]
  Activity: Non-toxic
Rattus norvegicus [7]
  Activity: Toxic
Mus musculus [8]
  Activity: inactive
Rattus norvegicus [9]
  Activity: Toxic
Mus musculus [10]
  Activity: Non-toxic
Mus musculus [11]
  Activity: inactive
Rattus norvegicus [12]
  Activity: Active
Rattus norvegicus [13]
  Activity: Non-toxic
Rattus norvegicus [14]
  Activity: Non-toxic
Mus musculus [15]
  Activity: inactive
Rattus norvegicus [16]
  Activity: Non-toxic
Mus musculus [17]
  Activity: Non-toxic
Mus musculus [18]
  Activity: Non-toxic
Rattus norvegicus [19]
  Activity: Non-toxic
Rattus norvegicus [20]
  Activity: Non-toxic
Mus musculus [21]
  Activity: inactive
Mus musculus [22]
  Activity: Non-toxic
Mus musculus [23]
  Activity: Non-toxic
Mus musculus [24]
  Activity: inactive
Mus musculus [25]
  Activity: Active
Mus musculus [26]
  Activity: inactive
Mus musculus [27]
  Activity: inactive
